Neddyl block = cullin neddylation inhibition | P61081+Q13564 | TR-FRET cullin neddylation, biochemical | inhibition, % at 25 µM | 360,000 compounds, 0.58% hits; in the data active means inhibition above about 36%
Target sequence (P61081 whole entry, looked up): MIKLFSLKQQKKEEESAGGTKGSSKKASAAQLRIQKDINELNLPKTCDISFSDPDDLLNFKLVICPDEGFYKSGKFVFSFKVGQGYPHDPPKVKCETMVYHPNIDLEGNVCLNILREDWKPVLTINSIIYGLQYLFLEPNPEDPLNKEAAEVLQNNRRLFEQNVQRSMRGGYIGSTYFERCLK
Target sequence (Q13564 whole entry, looked up): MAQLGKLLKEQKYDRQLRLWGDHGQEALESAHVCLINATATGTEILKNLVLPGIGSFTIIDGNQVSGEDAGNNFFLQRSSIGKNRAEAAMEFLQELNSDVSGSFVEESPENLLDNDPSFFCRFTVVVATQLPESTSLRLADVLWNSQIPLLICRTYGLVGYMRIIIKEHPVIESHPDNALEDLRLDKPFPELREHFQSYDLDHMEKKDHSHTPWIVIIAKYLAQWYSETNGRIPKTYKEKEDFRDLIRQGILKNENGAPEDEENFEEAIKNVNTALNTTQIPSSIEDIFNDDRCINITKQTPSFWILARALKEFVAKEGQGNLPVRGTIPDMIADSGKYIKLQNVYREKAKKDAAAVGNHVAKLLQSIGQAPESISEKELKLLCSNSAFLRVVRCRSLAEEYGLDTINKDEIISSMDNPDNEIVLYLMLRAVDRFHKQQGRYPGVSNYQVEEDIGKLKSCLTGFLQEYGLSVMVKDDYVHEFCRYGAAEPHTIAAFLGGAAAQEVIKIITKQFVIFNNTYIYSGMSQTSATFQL
FXN GAA850 act = activators of GAA850 frataxin (FXN) promoter; HEK293 lucGAA850 FXN promoter luciferase reporter, 24 h; percent of 10 µM SAHA response; 360,000 compounds, 0.56% hits; activation, % at 6 µM;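 active means activation above the average of all compounds screened plus 3 SD, cutoff fixed separately per campaign, cut at about 7.5% in these data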
Calb FLC = C. albicans growth modulation with fluconazole; C. albicans CaCi-2 + fluconazole, Alamar Blue growth, 48 h; growth inhibition, % (test concentration not listed); 300,000 compounds, 0.57% hits; AID 1979;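 active means growth inhibition above about 58% in most replicates, limit read from the data, passing the limit was not always enough; inconclusive means exactly half the replicates above a set limit; inactive means most replicates below a set limit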;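 further: all wells also contain fluconazole at 8 µg/ml as a sub-toxic cotreatment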
proCasp7 act = activates human procaspase-7, counter-screen for procaspase-3 activators. P55210. recombinant procaspase-7, Ac-DEVD-pNA absorbance 405 nm; D23A/D198A/D206A triple mutant, cannot self-cleave; scale: DMSO 0, 5 µM enzyme 100. activation, % at 8.5 µM. 330,000 compounds, 0.093% hits. AID 463210;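 active means percent activation above the screen-wide mean plus 3 SD, cut at about 25% in these data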
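Material: Procaspase-7 triple mutant (PC-7 D3A) | Quantity: 2 µM procaspase-7 mutant as dispensed | Reagent: DEVD-pNA substrate | Times: 1 h preincubation, 2 h reaction | Technique: 405 nm absorbance of p-nitroaniline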
HIF act = HIF pathway transcriptional activation. U2OS HRE-luciferase reporter, luminescence; normalized: DMSO 0%, desferrioxamine 100%. activation, % at 7.5 µM (by protocol). 300,000 compounds, 0.32% hits. AID 1910;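 active means mean activation of at least 10% of the iron chelator positive control signal, with at least half of replicates also reaching 10%; inconclusive means mean and replicate majority disagree about reaching 10%; inactive means mean and most replicates under 10%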
proCasp3 act = activates human procaspase-3 | recombinant procaspase-3 D3A, Ac-DEVD-pNA absorbance 405 nm | 330,000 compounds, 0.11% hits | activation, % at 8.5 µM | P42574;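 active means activation above the mean of all tested compounds plus 3 SD, cut at about 21% in these data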
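Evaluation: percent activation relative to control range; Material: Procaspase-3 D3A mutant, all three cleavage aspartates alanine; Compound: single dose, 8.5 µM nominal compound, 0.8% DMSO; Replication: one well per compound; Signal: absorbance at 405 nm, 0 and 120 min; Schedule: 1 h preincubation plus 2 h reaction at 25 °C.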
GAA30 FXN cntr = GAA30 FXN promoter activation counter-screen | shares compounds with FXN GAA850 act | HEK293 lucGAA30 FXN promoter luciferase, 24 h; DMSO = 0%, 5 µM ipriflavone = 100% | activation, % at 6 µM | 1,900 compounds, 66% hits | AID 588350;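 active means mean activation above the mean of solvent-only control wells plus 3 SD, cut at about 22% in these data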;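 further: counterscreen of GAA850 promoter hits where activity marks nonselective or luminescence artifacts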
FXN GAA850 conf = confirmation of GAA850 frataxin (FXN) promoter activators. shares compounds with FXN GAA850 act. HEK293 lucGAA850 FXN promoter luciferase reporter, 24 h; 100% = activation by SAHA. activation, % at 6 µM. 1,900 compounds, 86% hits;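 active means mean activation above a set limit taken from the primary screen, cut at about 8% in these data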
Numbers stand for hits; - = inactive; ? = inconclusive; . = not tested or not shown. Shown are actives, neighbours in structure and some others; about 1.9% of the full set was active somewhere.

SMILES	Neddyl block	FXN GAA850 act	Calb FLC	proCasp7 act	HIF act	proCasp3 act	GAA30 FXN cntr	FXN GAA850 conf
Cc1ccc(C(=O)NCc2ccc3c(c2)OCO3)cc1C	-	8.7	-	-	-	-	57	22
OC1CCN(C(c2ccc3ncccc3c2)c2nnnn2C2CCCCC2)CC1 (stereo not drawn)	-	7.8	-	-	-	-	-	-
O=C(NCCCN1CCOCC1)c1cc(-c2ccc(F)cc2)on1	-	9.9	-	-	-	-	48	18
CCc1ccc(NC(=O)CCn2nc(C)c(S(=O)(=O)N3CCCCC3)c2C)cc1	-	7.6	-	-	-	-	-	8.6
CCOC(=O)c1cnc(-c2ccccc2)nc1N(C)C	-	8.7	-	-	-	-	120	41
Cc1cc(N2CCCC2)nc2ccc(NC(=S)NC(C)C)cc12	.	-	-	-	-	-	.	.
CC(C)(C)c1csc(NC(=O)CS(=O)(=O)c2ccccc2)n1	-	7.9	-	-	-	-	51.0	15.3
COc1cc2c(cc1OC)C(c1cc(Br)ccc1F)N(C(=O)CCl)CC2 (stereo not drawn)	-	-	-	-	-	-	.	.
O=C(c1cc(-c2ccncc2)nc2ccccc12)N1CCN(S(=O)(=O)/C=C/c2ccccc2)CC1	-	-	-	-	-	-	.	.
O=C1/C(=C/c2ccccc2)Oc2cc(OC(=O)N3CCOCC3)ccc21	-	7.8	-	-	-	-	62	24
C=CCOc1ccccc1CNc1cccc(F)c1	-	-	-	-	-	-	.	.
N#C/C(=C/c1ccc(O)c(O)c1)c1nc2ccccc2[nH]1	-	9.2	-	-	-	-	102	39
COc1cnn(-c2ccc(C)cc2)c(=O)c1SCc1ccccc1	-	7.9	-	-	-	-	66	25
CCSc1nc2c(c(=O)[nH]c(=O)n2C)n1Cc1ccc(Cl)cc1	-	7.6	.	-	.	-	23	18
CCOC(=O)NC(=O)CSc1nc(-c2ccc(C)c(C)c2)cn1-c1ccccc1	-	7.9	-	-	-	-	62	34
CN(C)CCN1CCN(C(c2cc3ccccc3o2)c2nnnn2C(C)(C)C)CC1 (stereo not drawn)	-	.	.	.	.	.	.	.
Cc1c(-c2nc(N)nc(Nc3ccc(F)cc3)n2)oc2ccccc12	-	9.8	-	-	-	-	89	38
COc1ccc(NC(=O)C2CCCN(c3cnccn3)C2)cc1 (stereo not drawn)	-	-	-	-	-	-	.	.
COc1ccccc1C(=O)NCCC(=O)NCCC12CC3CC(CC(C3)C1)C2	-	8.1	-	-	-	-	-	14
CN(C)S(=O)(=O)c1ccc2c(c1)c(=O)c(C(=O)N1CCOCC1)cn2C	-	9.8	-	-	-	-	-	13
C[C@H]1CN([C@@H](C)CO)C(=O)c2cc(-c3ccccc3F)cnc2O[C@@H]1CN(C)C(=O)NC1CCCCC1	-	-	.	.	.	.	.	.
CC1(C)Oc2cc3oc(=O)ccc3c3c2C2C1CCC(C)(O3)C2O (stereo not drawn)	.	-	.	.	.	.	.	.
CC(C)CC(N)c1csc(NC(=O)Nc2ccccc2C(C)(C)C)n1 (stereo not drawn)	-	-	.	.	.	.	.	.
COc1ccc(C(=S)N2CCN(c3ccccc3C)CC2)cc1OC	-	-	.	.	.	.	.	.
COc1ccc(NS(=O)(=O)c2cccc(C(=O)NCC3(N(C)C)CCCCC3)c2)cc1	-	-	-	-	-	-	.	.
SMILES	Neddyl block	FXN GAA850 act	Calb FLC	proCasp7 act	HIF act	proCasp3 act	GAA30 FXN cntr	FXN GAA850 conf
O=C(NCc1ccco1)c1ccc(Cn2c(=O)c3sccc3n(Cc3cccc(F)c3)c2=O)cc1	-	18	-	-	.	-	25	13
CS(=O)(=O)c1nc(-c2ccccc2)cc(C(F)(F)F)n1	-	25	-	-	-	-	-	-
COc1ccc(C2=Nn3c(nnc3-c3ccco3)SC2)cc1OC	-	10	-	-	-	-	37	20
COCC(=O)NCCc1nc2ccccc2[nH]1	-	16	-	-	-	-	22	7.9
COc1ccccc1Cc1c(C2CCCCC2)nc2ccc(Br)cn12	-	.	.	.	.	.	.	.
COc1ccc(-c2sc(C(=O)c3ccc(Cl)cc3Cl)cc2CC(=O)O)cc1	.	-	-	-	-	-	.	.
O=C(O)CCC(=O)N1N=C(c2ccc(Br)cc2)CC1c1cccs1 (stereo not drawn)	-	-	-	-	-	-	.	.
CC[C@]12c3[nH]c4ccc(OC)cc4c3CCN1C(=O)C(CC(=O)NCC13CC4CC(CC(C4)C1)C3)C[C@@H]2C(=O)N1CCN(C(=O)c2ccco2)CC1 (stereo partly drawn)	-	15	.	-	.	-	-	11
Cc1ccccc1NP1(=O)OCCCN1Cc1ccccc1Cl (stereo not drawn)	-	-	.	.	.	.	.	.
O=CNc1cc(-c2ccc(C(=O)NC3CC3)cc2)cn2c(-c3ccc(F)cc3)cnc12	-	-	.	.	.	.	.	.
O=C(CCn1nc(-c2ccc(Cl)cc2)c2ccccc2c1=O)NN1CCOCC1	-	-	-	-	-	-	.	.
CC(=O)c1cccc(Nc2nc(-c3ccccc3)cs2)c1	-	7.8	-	-	-	-	101	28
COC(=O)N(C)C[C@@H]1OCc2ccccc2-c2c(n(C)c3ccccc23)C(=O)N([C@H](C)CO)C[C@@H]1C	-	15.6	.	.	.	.	32.9	14.2
CC(C)N=c1scc(-c2cccs2)n1/N=C/c1ccc(O)c(O)c1O	-	9.0	.	-	.	-	49	23
COc1ccc(-c2cc(-c3ccccc3)n[nH]2)c(O)c1	-	8.2	-	-	-	-	121	38
Cc1sc(N)nc1-c1ccc(Oc2ccccc2)cc1	-	8.8	-	-	-	-	63	25
COc1ccccc1-c1ccc2c(c1)C(C)(Cc1ccc(Cl)c(Cl)c1)C(=O)N2 (stereo not drawn)	-	17	.	.	.	.	29	11
CCc1nn(CC(=O)NCCN2CCN(C)CC2)c(=O)c2cc3c(OC)cccc3n12	.	-	-	-	-	-	.	.
CCCCn1c(=O)nc2n(-c3ccc(C)cc3)c3ccccc3cc-2c1=O	-	-	-	-	.	-	.	.
COc1ccc(C(=O)/C=C/C(=O)N(CC(=O)NC2CCCCC2)Cc2ccccc2)c(O)c1	-	7.6	-	.	-	.	-	-
COc1ccc(C)cc1-n1nc2ccccc2n1	-	-	-	-	-	-	.	.
CC(C)(C)c1ccc(Cn2nnc3c(=O)[nH]c(C4CCN(C(=O)Cc5cccs5)CC4)nc32)cc1	-	8.3	-	-	-	-	-	10
CC(O)CNc1ncnc2cc(-c3ccc(F)cc3)sc12 (stereo not drawn)	-	10	-	-	-	-	75	30
CCOC(=O)c1cnn2c(C)cc(-c3ccc(F)cc3)nc12	.	8.3	-	-	-	-	112	37
C/C(=N\NC(=O)c1ccccc1F)c1cccc(NC(=O)c2ccccc2)c1	-	-	-	-	-	-	.	.

Assay outcomes: PubChem, several laboratories
